Experimental data from different studies.
Protocols differ between the studies behind these lines.
Target: Calcium/calmodulin-dependent protein kinase type II subunit beta (CAMK2B, Homo sapiens, UniProt Q13554)

O=C(NCC1CCOCC1)c1n[nH]cc1NC(=O)c1c(F)cccc1F
remaining binding (binding, competition with immobilised ligand; 1 µM): 75%

CN(C)c1nccc(-c2cnc3ncccn23)n1
remaining binding (binding; 1 µM): 89%

C=CC(=O)N1CCC(C(=O)NCC(=O)N2CCN(c3nc(-c4cnc(N)nc4C(F)F)nc(N4CCOCC4)n3)CC2)CC1
remaining binding (binding, competition with immobilised ligand; 1 µM): 100%

C[C@@H]1CCN(c2nccc(-c3cnn4ncccc34)n2)C1
remaining binding (binding; 1 µM): 78%

FC(F)(F)c1ccc2c(c1)nc(-c1cccnc1)n2C1CC1
remaining binding (cell-free assay, competition with immobilised ligand; 1 µM): 100%

CN(c1nccc(-c2cnn3ncccc23)n1)C1CC1
remaining binding (binding; 1 µM): 84%

C[C@@H](c1cccc(C#N)c1)n1cc(Cl)cc(C(N)=O)c1=N
remaining binding (cell-free assay, competition with immobilised ligand; 1 µM): 100%

O=C(NCCCN1CCOCC1)c1ccc(Nc2ncc(Cl)c(-c3ccc(Cl)s3)n2)cc1
remaining binding (binding, competition with immobilised ligand; 1 µM): 79%

F[C@@H]1CCN(c2nccc(-c3cnn4ncccc34)n2)C1
remaining binding (binding; 1 µM): 100%

Cc1cc(NC(=O)c2cccc(S(F)(F)(F)(F)F)c2)cc(-n2ccn3nc(-c4cccnc4)cc23)c1
remaining binding (cell-free assay, competition with immobilised ligand; 1 µM): 100%

CNC(=O)[C@@H]1CC[C@@H](n2c(-c3ccc4cnccc4c3)nc3ccc(C(=O)NCc4cccc(C(N)=O)c4)cc32)C1
remaining binding (binding, competition with immobilised ligand; 1 µM): 100%

O=C(c1ccc(Nc2ncc(Cl)c(-c3cc4ccccc4s3)n2)cc1)N1CCC(N2CCCC2)CC1
remaining binding (binding, competition with immobilised ligand; 1 µM): 83%

COc1cnc(Nc2cccc(S(N)(=O)=O)c2)nc1N1CCN(c2ccccc2)CC1
remaining binding (binding, competition with immobilised ligand; 1 µM): 83%

COc1ncc2cc3ccccc3nc2c1C#N
remaining binding (cell-free assay, competition with immobilised ligand; 5 µM): 87%

O=C(c1ccc(Nc2ncc(Cl)c(-c3ccc(Cl)s3)n2)cc1)N1CCC(N2CCCC2)CC1
remaining binding (binding, competition with immobilised ligand; 1 µM): 87%

CN(c1ccnc(CNc2nc(Nc3ccc4c(c3)CC(=O)N4)ncc2C(F)(F)F)n1)S(C)(=O)=O
remaining binding (cell-free assay, competition with immobilised ligand; 1 µM): 86%

CN(CCCC(F)(F)F)c1nccc(-c2cnn3ncccc23)n1
remaining binding (binding; 1 µM): 100%

CN([C@@H]1CCc2c(CC(=O)O)c3cc(S(C)(=O)=O)ccc3n2C1)S(=O)(=O)c1ccc(F)cc1
remaining binding (cell-free assay, competition with immobilised ligand; 1 µM): 100%

N[C@@H]1CCN(c2nccc(-c3cnn4ncccc34)n2)C1
remaining binding (binding; 1 µM): 100%

C[C@H](NC(=O)c1cnc2n1[C@](C)(Cc1ccc(C#N)cc1)C(=O)N2c1cc(Cl)c(F)c(Cl)c1)C(=O)NC1(c2ccccn2)CC1
remaining binding (cell-free assay, competition with immobilised ligand; 1 µM): 100%

C[C@@H](c1ccc(-n2cnc3c(N)ncnc32)cc1)N1CCc2nn(C)c(Cc3ccccc3)c2C1=O
remaining binding (binding, competition with immobilised ligand; 0.1 µM): 98%
